Test results published in ChEMBL document CHEMBL1158847, “Litebamine N-homologues: preparation and anti-acetylcholinesterase activity” (J Nat Prod, 1998).

test system: not listed separately; test: Antiplatelet activity against rabbit platelets assessed as inhibition of arachidonic acid-induced thromboxane B2 formation at 15 uM; type: functional; conditions: Oryctolagus cuniculus, Platelet

Q: For `COc1cc2c(ccc3c4c(c(O)c(OC)c32)CN(C)CC4)cc1O` [LITEBAMINE], which inhibition at 15 µM is on record?
A: 77%

molecular target: Acetylcholinesterase (Electrophorus electricus, UniProt O42275); test: Inhibition of electric eel AChE by colorimetric method; conditions: not given
Procedure, shortened: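 Ellman colorimetric assay. Enzyme 0.125 U preincubated 2 min at 37 °C with test samples and DTNB 0.3 mM in 0.1 M phosphate buffer, pH 8.0. Reaction started with 0.5 mM […]. Absorbance followed at 412 nm over time. IC50 taken from dose-response curves of at least four concentrations spanning 0-90% inhibition.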

Acetylcholinesterase, sequence (O42275 whole entry): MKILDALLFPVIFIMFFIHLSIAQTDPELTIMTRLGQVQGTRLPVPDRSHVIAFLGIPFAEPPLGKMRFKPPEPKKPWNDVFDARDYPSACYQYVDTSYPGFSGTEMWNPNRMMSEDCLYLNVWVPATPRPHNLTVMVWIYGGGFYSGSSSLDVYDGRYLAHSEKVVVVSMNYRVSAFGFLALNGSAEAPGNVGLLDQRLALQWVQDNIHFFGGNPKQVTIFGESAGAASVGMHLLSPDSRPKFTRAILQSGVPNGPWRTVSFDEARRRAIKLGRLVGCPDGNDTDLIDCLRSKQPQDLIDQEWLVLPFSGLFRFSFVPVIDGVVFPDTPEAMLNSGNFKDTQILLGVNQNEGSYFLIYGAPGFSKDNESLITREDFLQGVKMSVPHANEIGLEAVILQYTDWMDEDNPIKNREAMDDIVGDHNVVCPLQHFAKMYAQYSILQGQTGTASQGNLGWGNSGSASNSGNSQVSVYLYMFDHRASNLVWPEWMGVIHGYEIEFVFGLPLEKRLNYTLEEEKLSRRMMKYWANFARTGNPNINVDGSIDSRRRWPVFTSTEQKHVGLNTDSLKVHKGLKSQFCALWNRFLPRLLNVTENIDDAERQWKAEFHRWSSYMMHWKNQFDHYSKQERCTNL

Q: Which IC50 does the source give for `CCCN1CCc2c(c(O)c(OC)c3c2ccc2cc(O)c(OC)cc23)C1` here?
A: 7.21 µM

Q: With `CCC[N+]1(C)CCc2c(c(O)c(OC)c3c2ccc2cc(O)c(OC)cc23)C1` (stereo not given) as the compound, how does the IC50 read?
A: 2.79 µM

Q: With `CCCNCCc1cc(O)c(OC)c2c1ccc1cc(O)c(OC)cc12` as the compound, how does the IC50 read?
A: 107 µM

Q: With `CCCCNCCc1cc(O)c(OC)c2c1ccc1cc(O)c(OC)cc12` as the compound, how does the IC50 read?
A: 111 µM

Q: Which IC50 does the source give for `COc1cc2c(ccc3c(CCNCC(C)C)cc(O)c(OC)c32)cc1O` here?
A: 62 µM

Q: With `COc1cc2c(ccc3c(CCNC(C)C)cc(O)c(OC)c32)cc1O` as the compound, how does the IC50 read?
A: 72 µM

Q: Which IC50 does the source give for `COc1cc2c(ccc3c4c(c(O)c(OC)c32)CN(Cc2ccccc2)CC4)cc1O` here?
A: 10.7 µM

Q: Which IC50 does the source give for `CCCCN1CCc2c(c(O)c(OC)c3c2ccc2cc(O)c(OC)cc23)C1` here?
A: 7.79 µM

Q: For `C=CCN1CCc2c(c(O)c(OC)c3c2ccc2cc(O)c(OC)cc23)C1`, which IC50 is on record?
A: 15.8 µM

Q: With `CCNCCc1cc(O)c(OC)c2c1ccc1cc(O)c(OC)cc12` as the compound, how does the IC50 read?
A: 27.2 µM

Q: Which IC50 does the source give for `COc1cc2c(ccc3c4c(c(O)c(OC)c32)CN(C(C)C)CC4)cc1O` here?
A: 6.8 µM

Q: For `COc1cc2c(ccc3c4c(c(O)c(OC)c32)CN(CC(C)C)CC4)cc1O`, which IC50 is on record?
A: 6.51 µM

Q: For `CCN1CCc2c(c(O)c(OC)c3c2ccc2cc(O)c(OC)cc23)C1`, which IC50 is on record?
A: 14.5 µM

Q: With `COc1cc2c(ccc3c4c(c(O)c(OC)c32)CN(C)CC4)cc1O` [LITEBAMINE] as the compound, how does the IC50 read?
A: 22 µM
